Laboratory results: ChEMBL document CHEMBL1154801, “Novel phosphoramidates with porphine and nitrogenous drug: one-pot synthesis and orientation to cancer cells” (Eur J Med Chem, 2010)

Assays:
Bel-7402 = assay: Cytotoxicity against human Bel7402 cells after 48 hrs in the dark by MTT assay; format: functional, cell-based; details: Bel-7402, 48 h
Method in brief: (§1)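 Cells seeded at 5000 per well and left to attach overnight. Compounds were taken from 50 mM DMSO stocks and diluted to final concentrations of 2.5–100 μM. Cells were exposed for 48 h in the dark, then given MTT (5 mg/mL in PBS) for 3 h. Formazan was dissolved in DMSO and absorbance read at 570 nm. The 50% cell-death concentration (IC50) was determined.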

[1] = Cytotoxicity against human L02 cells after 48 hrs in the dark by MTT assay; format: cell-based; details: l02, 48 h; method in brief: as §1

Row | Compound | IC50 (Bel-7402) | Activity [1]
1 | O=P(NCCCl)(NCCCl)Oc1ccc(-c2c3nc(c(-c4ccc(Cl)cc4)c4ccc([nH]4)c(-c4ccc(Cl)cc4)c4nc(c(-c5ccc(Cl)cc5)c5ccc2[nH]5)C=C4)C=C3)cc1 | 20.3 µM | Non-toxic
2 | COc1ccc(-c2c3nc(c(-c4ccc(OC)cc4)c4ccc([nH]4)c(-c4ccc(OP(=O)(NCCCl)NCCCl)cc4)c4nc(c(-c5ccc(OC)cc5)c5ccc2[nH]5)C=C4)C=C3)cc1 | 17.3 µM | Non-toxic
3 | Cc1ccc(-c2c3nc(c(-c4ccc(C)cc4)c4ccc([nH]4)c(-c4ccc(OP(=O)(NCCCl)NCCCl)cc4)c4nc(c(-c5ccc(C)cc5)c5ccc2[nH]5)C=C4)C=C3)cc1 | 11.4 µM | Non-toxic
4 | O=P(NCCCl)(NCCCl)Oc1ccc(-c2c3nc(c(-c4ccc(Br)cc4)c4ccc([nH]4)c(-c4ccc(Br)cc4)c4nc(c(-c5ccc(Br)cc5)c5ccc2[nH]5)C=C4)C=C3)cc1 | 8.41 µM | Non-toxic
5 | O=P(NCCCl)(NCCCl)Oc1ccc(-c2c3nc(c(-c4ccccc4)c4ccc([nH]4)c(-c4ccccc4)c4nc(c(-c5ccccc5)c5ccc2[nH]5)C=C4)C=C3)cc1 | 14.4 µM | Non-toxic
6 | O=Cc1ccc(OP(=O)(NCCCl)NCCCl)cc1 | > 150 µM | Toxic
7 | CC1=C(CCC(=O)O)c2cc3[nH]c(cc4nc(cc5[nH]c(cc1n2)c(C)c5C(C)O)C(C)=C4C(C)O)c(C)c3CCC(=O)O (stereo not drawn) | 8.93 µM | –
